Measurements taken from ChEMBL document CHEMBL1154772, “Synthesis and in vitro evaluation of N-substituted maleimide derivatives as selective monoglyceride lipase inhibitors” (J Med Chem, 2009).

Columns and labels:
[1] = molecular target: T1, Monoglyceride lipase (Homo sapiens) (UniProt Q99685); test: Inhibition of [3H]2-OG binding to human MGL at 20 times IC50 treated for 1 hr before addition of 2-OG by liquid scintillation counting
T1 sequence (whole entry): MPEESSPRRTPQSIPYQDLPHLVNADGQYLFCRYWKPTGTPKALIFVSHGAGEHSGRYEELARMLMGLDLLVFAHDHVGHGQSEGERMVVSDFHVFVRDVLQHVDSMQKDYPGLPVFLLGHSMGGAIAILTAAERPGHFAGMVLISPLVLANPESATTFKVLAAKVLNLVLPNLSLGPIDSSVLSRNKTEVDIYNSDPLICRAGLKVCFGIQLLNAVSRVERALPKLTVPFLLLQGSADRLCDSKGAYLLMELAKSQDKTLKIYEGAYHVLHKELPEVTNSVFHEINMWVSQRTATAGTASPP

Homo sapiens = organism: Homo sapiens; test: Selectivity ratio of IC50 for human FAAH to IC50 for human MGL
Procedure, shortened: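 Ratio of IC50 against human FAAH ([3H]anandamide hydrolysis) to IC50 against purified human MGL ([3H]-2-OG hydrolysis), each from three independent experiments in duplicate.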

Monoglyceride lipase = molecular target: T2, Monoglyceride lipase (Homo sapiens, UniProt Q99685); test: Inhibition of human MGL
T2 sequence (Q99685 whole entry): T1 sequence (whole entry)
Procedure, shortened: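 Purified recombinant human MGL (5 ng) in 50 mM Tris pH 8.0, 0.1% BSA with compound or DMSO vehicle. [3H]-2-OG (10 μM) hydrolysis run 10 min at 37 °C, stopped with ice-cold methanol-chloroform 1:1. Aqueous-phase radioactivity read by liquid scintillation, no-enzyme blanks subtracted.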

Which results are given for CCCCC/C=C\C/C=C\C/C=C\C/C=C\CCCC(=O)C(F)(F)F [ARACHIDONYL TRIFLUOROMETHYLKETONE]?
inhibition [1]: 26%; Ratio IC50 (Homo sapiens): 0.002; IC50 (Monoglyceride lipase): 6.31 µM
